Results on one compound are retold here after ChEMBL document CHEMBL1158629, “Synthesis, in vitro and in vivo evaluation of [11C]MMTP: a potential PET ligand for mGluR1 receptors” (Bioorg Med Chem Lett, 2010).

The structures appear in SMILES notation.

Format in all cases: ADME, organism-based
Data set [1] is described as follows: Ratio of drug uptake in amygdala to cerebellum of baboon brain at 5 +/- 0.5 mCi, iv after 35 mins. The settings on record: papio hamadryas, in vivo. The gist of the method:
(§1)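 Fasted baboons were immobilized with ketamine (10 mg/kg, i.m.) and maintained on 1.5~2.0 % isoflurane via endotracheal tube. Core temperature was held at 37°C on a heated water blanket during PET scanning.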

Data set [2] is described as follows: Ratio of drug uptake in caudate to cerebellum of baboon brain at 5 +/- 0.5 mCi, iv after 85 mins. The settings on record: papio hamadryas, in vivo. Put shortly: as §1
A short description of data set [3]: Ratio of drug uptake in putamen to cerebellum of baboon brain at 5 +/- 0.5 mCi, iv after 85 mins. The following applies: papio hamadryas, in vivo. Put shortly:
as §1

A short description of data set [4]: Ratio of drug uptake in caudate to cerebellum of baboon brain at 5 +/- 0.5 mCi, iv after 65 mins. The settings on record: papio hamadryas, in vivo, pooled result: one value given for 5 cell lines, strains, targets or settings. The gist of the method: as §1
A short description of data set [5]: Metabolic stability in baboon brain assessed as compound remaining at 5 +/- 0.5 mCi, iv after 30 mins. The following applies: papio hamadryas, in vivo, 0.5 h.
Data set [6] is described as follows: Ratio of drug uptake in caudate to cerebellum of baboon brain at 5 +/- 0.5 mCi, iv after 35 mins. The settings on record: papio hamadryas, in vivo. The gist of the method: as §1
The nature of data set [7]: Metabolic stability in baboon brain assessed as compound remaining at 5 +/- 0.5 mCi, iv after 90 mins. The settings on record: papio hamadryas, in vivo, 1.5 h.
Data set [8] can be described thus: Ratio of drug uptake in putamen to cerebellum of baboon brain at 5 +/- 0.5 mCi, iv after 35 mins. The settings on record: papio hamadryas, in vivo. Put shortly: as §1
A short description of data set [9]: Ratio of drug uptake in amygdala to cerebellum of baboon brain at 5 +/- 0.5 mCi, iv after 85 mins. The following applies: papio hamadryas, in vivo. Put shortly:
as §1

Data set [10] is described as follows: Ratio of drug uptake in frontal cortex to cerebellum of baboon brain at 5 +/- 0.5 mCi, iv after 35 mins. The following applies: papio hamadryas, in vivo. The gist of the method:
as §1

The nature of data set [11]: Ratio of drug uptake in hippocampus to cerebellum of baboon brain at 5 +/- 0.5 mCi, iv after 35 mins. The following applies: papio hamadryas, in vivo. The gist of the method: as §1
Data set [12] can be described thus: Ratio of drug uptake in frontal cortex to cerebellum of baboon brain at 5 +/- 0.5 mCi, iv after 85 mins. The following applies: papio hamadryas, in vivo. Put shortly:
as §1

Data set [13] in a line: Ratio of drug uptake in hippocampus to cerebellum of baboon brain at 5 +/- 0.5 mCi, iv after 85 mins. The settings on record: papio hamadryas, in vivo. The gist of the method:
as §1

In the case of `CN(C)c1ccnc2sc3c(=O)n(-c4ccc(O[11CH3])cc4)cnc3c12`, the Ratio in data set [1] was 2; in data set [2], 1.6; in [3], 1.6; in [4], 1.65; in data set [6], 2; in [8], 2. Further, the Ratio is on record as 1.6 in [9]; 2 in data set [10]; 2 in data set [11]; 1.6 in data set [12]; 1.6 in data set [13]. Also, the Stability in data set [5] is 45%; in data set [7], 30%.
